High-throughput results as filed in PubChem.
Hits are enriched below; roughly 2.6% of the tested compounds scored in any of these assays.
Exocytosis inh – LAMP-1 surface exposure blockers, TALL-104 cells – cell-based, flow cytometry, MLPCN library, primary screen. inhibition, % at 10 µM. AID 651702, 2012. TALL-104 LAMP-1 surface exposure; cells stimulated with thapsigargin and PMA. 360,000 compounds, 0.66% hits;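 active = inhibition above about 55%, limit read from the data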
MC4R barr agon – MC4R agonists recruiting beta-arrestin, primary screen, cell-based, luminescence, agonist arm of biased-ligand search; Melanocortin receptor 4 (Homo sapiens), P32245; U2OS MC4R beta-arrestin complementation; percent of melanotan II response, DMSO zero; activation, % at 8.9 µM; 360,000 compounds, 0.98% hits;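 active = activation above a per-plate cutoff, the mean activation of sample wells on that plate plus 3 SD, cut at about 8% in these data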
Target sequence (P32245 whole entry, looked up): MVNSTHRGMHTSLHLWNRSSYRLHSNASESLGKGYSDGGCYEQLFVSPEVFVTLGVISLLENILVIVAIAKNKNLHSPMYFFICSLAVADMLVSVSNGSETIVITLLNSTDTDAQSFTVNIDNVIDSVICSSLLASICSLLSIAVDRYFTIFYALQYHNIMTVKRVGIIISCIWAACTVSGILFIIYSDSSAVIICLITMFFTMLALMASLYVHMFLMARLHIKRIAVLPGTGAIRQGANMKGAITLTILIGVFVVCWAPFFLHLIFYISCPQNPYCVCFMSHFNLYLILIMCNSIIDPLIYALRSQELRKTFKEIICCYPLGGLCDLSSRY
EP2 antag – human EP2 receptor antagonists, primary screen, TR-FRET cAMP, C6 glioma cells; C6 glioma cells expressing human EP2; cells stimulated with saturating PGE2; 260,000 compounds, 0.52% hits; inhibition, % at 25 µM; Prostaglandin E2 receptor EP2 subtype (Homo sapiens), P43116;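 active = percent inhibition above 40 after rounding to a whole number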;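 also: rat C6 glioma host cells with rolipram phosphodiesterase inhibitor present; the protocol text gives 20 µM as final concentration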
Target sequence (P43116 whole entry, looked up): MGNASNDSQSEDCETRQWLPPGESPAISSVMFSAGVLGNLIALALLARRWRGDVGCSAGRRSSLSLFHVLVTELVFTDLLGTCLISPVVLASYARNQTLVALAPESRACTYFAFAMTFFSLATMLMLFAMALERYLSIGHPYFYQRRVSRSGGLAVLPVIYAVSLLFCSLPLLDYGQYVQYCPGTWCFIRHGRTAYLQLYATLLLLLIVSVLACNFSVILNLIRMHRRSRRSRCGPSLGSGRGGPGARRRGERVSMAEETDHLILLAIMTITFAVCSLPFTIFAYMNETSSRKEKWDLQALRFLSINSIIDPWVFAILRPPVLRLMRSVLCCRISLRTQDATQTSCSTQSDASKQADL
T cell modulator – modulators of CD8 T cell-vesicle binding, primary screen, mouse 2C CD8+ T cells, flow cytometry; 2C CD8+ T cell-vesicle binding; stronger effect = lower value; response (vesicle binding), % at 7 µM; 330,000 compounds, 0.068% hits; AID 2052, 2009;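 active = response, share of CD8 T cells binding vesicles, and their 90th percentile fluorescence all below set limits, cut at about 80% in these data, passing the limit was not always enough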;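 also: values below 100% mean blocked vesicle binding to the CD8+ T cells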
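Also added: QL9-peptide-loaded Drosophila micro-vesicles bearing Ld, ICAM-1 and B7-1; Test system: purified 2C TCR transgenic mouse naive CD8+ T cells; Measured by: cytometric PE anti-B7-1 and Alexa647 anti-CD8 signals after 1% paraformaldehyde fixation; Timing: binding step 1.5 h, 37 °C, antibody labelling 20 min, ice.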
MC4R antag cAMP – MC4R antagonists of cAMP signaling, primary screen, cell-based, TR-FRET, antagonist arm of biased-ligand search; 360,000 compounds, 0.48% hits; MC4R-expressing cells, MTII-stimulated cAMP, LANCE TR-FRET; Melanocortin receptor 4 (Homo sapiens), P32245; inhibition, % at 6.5 µM;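 active = inhibition above its plate's cutoff, the mean of tested wells on that plate plus 3 SD, cut at about 29% in these data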;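 also: 0% = Melanotan II alone and 100% = Melanotan II plus saturating MCL0020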
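Material: human MC4R-expressing U2OS cells. Probe or stimulus: Melanotan II challenge. Dosing: 6.5 µM single dose. Times: 30-min compound, 1-h challenge, 1-h detection, room temperature. Technique: TR-FRET with Eu-cAMP and labeled anti-cAMP, 671 nm. Replication: singlicate.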
EP2 modulator – EP2 receptor modulators, cAMP readout, primary screen, cell-based, HTRF cAMP, PGE2 stimulation; Prostaglandin E2 receptor EP2 subtype (Homo sapiens), P43116; EP2-expressing cells, cAMP HTRF FRET, PGE2 co-stimulation; induction, % at 25 µM; 260,000 compounds, 0.83% hits;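 active = compounds whose cAMP rise, as percent of the full-agonist control response, exceeds 60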;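 also: rat C6 glioma line stably carrying human EP2 under a CMV promoter; the protocol text gives 20 µM as final concentration; 100% = response of wells given 1 µM PGE2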
EP2 confirm – cAMP induction in EP2, EP4, beta2-AR and parental cells, confirmation, counter-screen for EP2 modulator project, cell-based, five parallel assays, C6 glioma, HEK293. cAMP HTRF induction; plus low (about EC15) PGE2 agonist. calls only at 20 µM (by protocol). shares compounds with EP2 modulator. 1,300 compounds, 47% hits;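 active = cAMP induction above 50% in the main assay while under 30% in all four parallel counter assays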;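 also: rat C6 glioma cells stably expressing human EP2 receptor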
cAMP nonselect – nonselective cAMP signaling inhibitors, parental cells, counter-screen for MC4R biased antagonist project, cell-based, TR-FRET, U2OS, forskolin, triplicate; shares compounds with MC4R antag cAMP; LANCE TR-FRET; inhibition, % at 6.5 µM; 1,600 compounds, 26% hits; AID 602193, 2012;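 active = mean inhibition over triplicates above the low-control well mean plus 3 SD, set per campaign, cut at about 13% in these data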;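 also: signal is single emission at 671 nm which falls as cellular cAMP rises; 0% = forskolin-stimulated wells and 100% = buffer without forskolin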
MC4R cAMP antag – MC4R cAMP antagonists, retest, confirmation, cell-based, TR-FRET; 1,600 compounds, 27% hits; AID 602195, 2012; shares compounds with MC4R antag cAMP; MC4R-expressing cells, MTII-stimulated cAMP; inhibition, % at 6.5 µM; in the data active = inhibition above about 29%;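 also: 0% = agonist stimulated wells alone and 100% = agonist stimulated wells plus saturating reference antagonist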
An asterisk follows results filed as active; i = inactive; / = no result given; + = active, no number; ! = a repeat was not active.

SMILES	Exocytosis inh	MC4R barr agon	EP2 antag	T cell modulator	MC4R antag cAMP	EP2 modulator	EP2 confirm	others
COc1cc2nc(N3CCN(C(=O)C4CCCO4)CC3)nc(N)c2cc1OC (configuration not stated)	-10.0	-0.2	17.6	98.1	-1.6	6.3	i
CCOC(=O)[C@]12Cc3cc(OC)ccc3[C@H]1N(C)C(=O)c1ccccc12	-0.4	/	/	/	/	/	/
CCCCCCCCCc1ccc(O)cc1	/	/	9.2	/	/	54.9	i
CO[C@H]1[C@H](O)[C@@H](O[C@H]2CC[C@]3(C=O)C4CC[C@]5(C)[C@@H](C6=CC(=O)OC6)CC[C@]5(O)C4CC[C@@H]3C2)O[C@@H](C)[C@@H]1O (some centres not stated)	/	/	5.6	/	/	10.8	/
CCCCn1c(=O)c(C(=O)Nc2ccsc2C(=O)OC)c(O)c2ccccc21	0.8	-0.5	6.8	260.2	5.0	17.7	/
C[C@]12CC3CC(N)(C1)C[C@@](C)(C3)C2	2.1	0.2	13.6	218.1	17.8	/	/
Clc1ccccc1C1NCc2ccccc2-n2cccc21 (configuration not stated)	0.3	-2.1	7.3	77.5	12.6	68.5*	+
Oc1ccc2c3c1O[C@H]1c4[nH]c5ccccc5c4C[C@@]4(O)C(C2)N(CC2CC2)CCC314 (some centres not stated)	/	/	13.4	/	/	12.1	/
CC(C)c1nccn1Cc1ccc(Cl)cc1Cl	/	/	-1.7	/	/	106.0*	i
COc1ccc(OC)c(CNCCc2ccc(OC)c(OC)c2)c1	-1.1	-1.3	/	186.5	-2.8	/	/
NC(=NCCC[C@H](N)C(=O)O)N[N+](=O)[O-]	/	/	12.2	/	/	85.6*!	i
C=CCc1cc(C=C2C(=O)N(C)C(=O)N(C)C2=O)cc(OCC)c1OCc1ccccc1	-8.4	3.5	5.0	207.3	2.8	88.3*	i
COC[C@H]1OC(=O)c2coc3c2[C@@]1(C)C1=C(C3=O)C2CCC(=O)[C@@]2(C)C[C@H]1OC(C)=O (some centres not stated)	/	/	14.5	/	/	50.1	i
COc1cc(OC)c(OC)cc1CNCCc1ccc(OC)c(OC)c1	-1.8	-2.3	7.6	253.3	9.5	67.3*	i
O=P1(NCCCn2cc[n+](Cc3nc4ccccc4[nH]3)c2)C=C(c2ccccc2)OC(c2ccccc2)=C1	19.7	0.0	0.9	151.1	4.6	20.9	/
O=C(c1cn(Cc2ccccc2)c2ccccc12)C1CC1	-1.7	-1.1	11.5	467.7	0.1	65.5*	i
CC(c1ccccc1)n1cncc1C(=O)N1CCCC1=O (configuration not stated)	-3.5	-0.7	7.2	937.3	-1.3	13.6	/
COc1cc2c(cc1O)C[C@H]1c3c(cc(O)c(OC)c3-2)CCN1C	-0.9	-0.2	/	162.7	-4.6	/	/
CCCN(CCC)CCc1ccc(O)c(O)c1	/	/	5.7	/	/	22.8	/
CC(N)[C@H](O)c1ccc(O)c(O)c1 (some centres not stated)	/	/	18.3	/	/	11.3	/
C[C@H](N)[C@H](O)c1ccc(O)c(O)c1	/	/	8.3	/	/	74.4*	i
O=P(C(=Nc1ccc(Cl)cc1)N1CCOCC1)(N1CCOCC1)N1CCOCC1	-1.4	0.2	23.4	167.7	1.7	9.8	/
Cc1ccc(N2C(=O)NC(=O)/C(=C/c3ccoc3)C2=O)cc1	4.2	-2.4	6.8	/	32.8*	-38.0	/	cAMP nonselect=2.7;MC4R cAMP antag=-1.9
CCn1nc(CC(=O)N2CCCCC2CN2CCCCC2)c2ccccc2c1=O (configuration not stated)	/	/	5.9	/	/	-36.4	/
CCOP(=S)(OCC)Oc1nc(Cl)c(Cl)cc1Cl	0.3	1.3	6.9	313.2	11.2	68.2*	+
SMILES	Exocytosis inh	MC4R barr agon	EP2 antag	T cell modulator	MC4R antag cAMP	EP2 modulator	EP2 confirm	others
CCOC(=O)c1c(-n2c(C)cc(C=C3C(=O)NC(=O)NC3=O)c2C)sc2c1CCCC2	2.7	0.9	/	498.0	30.0*	-14.4	/	cAMP nonselect=2.0;MC4R cAMP antag=-10.2
CC(C)c1ccc(C2NCc3ccccc3-n3cccc32)cc1 (configuration not stated)	38.9	0.0	/	205.8	2.3	/	/
O=C(CNC1CCCCC1)N1CCC2(CC1)OCCO2	-0.5	0.7	7.5	554.0	11.3	72.7*!	i
CCOC(=O)c1cn2nc(OP(=S)(OCC)OCC)cc2nc1C	2.1	-1.1	10.1	295.3	-0.2	44.5	/
CC1OC(OC2C=C3CCC4C(CCC5(C)C(c6ccc(=O)oc6)CCC45O)C3(C)CC2)C(O)C(OC2OC(CO)C(O)C(O)C2O)C1O (configuration not stated)	14.2	36.6*	/	/	12.7	/	/
COc1ccc2oc3c(c2c1)NC(=O)CN=C3c1ccccc1	-0.6	1.5	7.5	344.7	31.4*	-9.6	/	cAMP nonselect=3.7;MC4R cAMP antag=-7.9
CC(C)CCNC(=O)c1c(N)n(CC2CCCO2)c2nc3ccccc3nc12 (configuration not stated)	1.9	1.9	4.0	385.4	7.4	69.4*	+
CN(C)CCN(C(=O)Cc1ccc2c(c1)CCCC2)C1CCN(C)CC1	/	/	-0.2	/	/	-38.5	/
Cc1ccc(N2C(=O)NC(=O)/C(=C/c3cnn(-c4ccc(C)cc4)c3)C2=O)cc1	46.3	1.9	19.2	397.7	4.5	-53.6	/
COC(=O)C1=C(c2ccccc2)C[C@@H]2CC[C@H]1N2C(=O)NCC1CC1	1.8	-2.1	11.0	662.1	-0.5	/	/
CCCCC[C@H]1C(=O)O[C@H](C)[C@H](NC(=O)c2cccc(NC=O)c2O)C(=O)O[C@@H](C)[C@@H]1OC(=O)CC(C)C	/	/	12.4	/	/	27.3	/
